In ChEMBL document CHEMBL4414574, “Structure-Based Discovery and Development of a Series of Potent and Selective Bromodomain and Extra-Terminal Protein Inhibitors” (J Med Chem, 2019):
Active and inactive are the calls of the source. The calls are words filed in the database; no cut-off is given here.

What was measured:
[1] = tested on: MV4-11; assay: Induction of apoptosis in human MV4-11 cells assessed as increase in cleaved caspase-8 level after 24 hrs by Western blot analysis; assay type: functional, cell-based
In short: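 MV4-11 cells exposed to test agent at the indicated doses for 24 h. Lysates immunoblotted for full-length and cleaved caspase-3, -7, -8 and -9, with GAPDH as the loading reference.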

[2] = Half life in rat plasma at 3 mg/kg, iv; assay type: ADME, organism-based
[3] = molecular target: Bromodomain-containing protein 4 (Homo sapiens, UniProt O60885); assay: Binding affinity to human partial length BRD4 bromodomain 2 long isoform (K333 to E460 residues) expressed in Escherichia coli BL21 cells assessed as residual binding level at 1 uM measured after 1 hr by quantitative PCR based BROMOscan assay relative to control
In short: (§1)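 A BROMOScan competition-binding panel of 32 bromodomains was run at a single 1 μM compound concentration. Results are primary-screen 'Percent Control', where lower values indicate stronger binding.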

[4] = molecular target: Bromodomain-containing protein 3 (Homo sapiens) (UniProt Q15059); assay: Binding affinity to human partial length BRD3 bromodomain 2 (G306 to P416 residues) expressed in Escherichia coli BL21 cells assessed as residual binding level at 1 uM measured after 1 hr by quantitative PCR based BROMOscan assay relative to control; in short: as §1
[5] = molecular target: Histone acetyltransferase p300 (Homo sapiens) (UniProt Q09472); assay: Binding affinity to human partial length EP300 (A1040 to G1161 residues) expressed in Escherichia coli BL21 cells assessed as residual binding level at 1 uM measured after 1 hr by quantitative PCR based BROMOscan assay relative to control; in short: as §1
[6] = molecular target: Voltage-gated inwardly rectifying potassium channel KCNH2 (Homo sapiens, UniProt Q12809); assay: Inhibition of human ERG at 40 uM by automatic patch clamp method
[7] = molecular target: CREB-binding protein (Homo sapiens) (UniProt Q92793); assay: Binding affinity to human partial length CREBBP (R1081 to G1197 residues) expressed in Escherichia coli BL21 cells assessed as residual binding level at 1 uM measured after 1 hr by quantitative PCR based BROMOscan assay relative to control; in short: as §1
[8] = Tmax in rat plasma at 50 mg/kg, po; assay type: ADME, organism-based
In short: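 Rats dosed orally at 50 mg/kg in 1% DMSO/0.5% HPMC; drug measured in plasma and brain.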

[9] = molecular target: ATPase family AAA domain-containing protein 2 (Homo sapiens) (UniProt Q6PL18); assay: Binding affinity to human partial length ATAD2A (Q981 to R1108 residues) expressed in Escherichia coli BL21 cells assessed as residual binding level at 1 uM measured after 1 hr by quantitative PCR based BROMOscan assay relative to control; in short: as §1
[10] = molecular target: ATPase family AAA domain-containing protein 2B (Homo sapiens) (UniProt Q9ULI0); assay: Binding affinity to human partial length ATAD2B (Q955 to R1082 residues) expressed in Escherichia coli BL21 cells assessed as residual binding level at 1 uM measured after 1 hr by quantitative PCR based BROMOscan assay relative to control; in short: as §1
[11] = tested on: SK-OV-3; assay: Antiproliferative activity against human SKOV3 cells after 72 hrs by CCK8 or SRB assay; assay type: functional, cell-based
[12] = tested on: MV4-11; assay: Induction of apoptosis in human MV4-11 cells assessed as reduction in XIAP level after 24 hrs by Western blot analysis; assay type: functional, cell-based
[13] = tested on: MDA-MB-436; assay: Antiproliferative activity against human MDA-MB-436 cells after 72 hrs by CCK8 or SRB assay; assay type: functional, cell-based
[14] = Tmax in ICR mouse plasma at 100 mg/kg, po administered via gavage measured after 0.25 to 24 hrs by UPLC/MS analysis; assay type: ADME, organism-based
In short: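 Male ICR mice dosed orally (3, 10 or 100 mg/kg, per line) in 1% DMSO/0.5% HPMC vehicle; plasma drug levels measured.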

[15] = molecular target: Bromodomain-containing protein 7 (Homo sapiens) (UniProt Q9NPI1); assay: Binding affinity to human partial length BRD7 (L125 to R254 residues) expressed in […] assessed as residual binding level at 1 uM measured after 1 hr by quantitative PCR based BROMOscan assay relative to control; in short: as §1
[16] = molecular target: Bromodomain adjacent to zinc finger domain protein 2B (Homo sapiens) (UniProt Q9UIF8); assay: Binding affinity to human partial length BAZ2B (S2054 to S2168 residues) expressed in Escherichia coli BL21 cells assessed as residual binding level at 1 uM measured after 1 hr by quantitative PCR based BROMOscan assay relative to control; in short: as §1
[17] = Half life in mouse liver microsomes at 1 uM preincubated for 5 mins followed by NADPH addition and measured after 5 to 30 mins by LC/MS/MS analysis; assay type: ADME, Microsome; conditions: microsomes, 1 µM
[18] = AUC (0 to t) in rat plasma at 3 mg/kg, iv; assay type: ADME, organism-based
In short: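 Compound was given orally or intravenously in 1% DMSO/0.5% HPMC vehicle. Concentrations in plasma, or in brain where stated, gave Tmax, Cmax, T1/2, AUC0-t and AUC0-inf.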

[19] = organism: Homo sapiens; assay: Antiproliferative activity against human TY82 cells after 72 hrs by CCK8 or SRB assay; assay type: functional, cell-based
[20] = tested on: MV4-11; assay: Induction of apoptosis in human MV4-11 cells assessed as reduction in c-IAP1 level after 24 hrs by Western blot analysis; assay type: functional, cell-based
[21] = tested on: MV4-11; assay: Induction of apoptosis in human MV4-11 cells assessed as reduction in BID level after 24 hrs by Western blot analysis; assay type: functional, cell-based
In short: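 MV4-11 cells exposed to compound at the indicated doses for 24 h; lysates probed by Western blotting for the target protein, with GAPDH as loading control.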

[22] = AUC (0 to t) in ICR mouse brain at 50 mg/kg, po administered via gavage measured after 0.25 to 24 hrs by UPLC/MS analysis; assay type: ADME, organism-based; design: time lower 0.25 hr, dose 50 mg/kg, time upper 24 hr, route oral
In short: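 Male ICR mice were dosed orally in 1% DMSO/0.5% HPMC vehicle. Plasma (and brain, where stated) concentrations gave Tmax, Cmax, T1/2, AUC0-t and AUC0-inf.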

[23] = tested on: NCI-H522; assay: Antiproliferative activity against human NCI-H522 cells after 72 hrs by CCK8 or SRB assay; assay type: functional, cell-based
[24] = molecular target: Transcription initiation factor TFIID subunit 1 (Homo sapiens) (UniProt P21675); assay: Binding affinity to human partial length TAF1 bromodomain 2 (D1521 to D1656 residues) expressed in Escherichia coli BL21 cells assessed as residual binding level at 1 uM measured after 1 hr by quantitative PCR based BROMOscan assay relative to control
In short: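 Bromodomain panel screen (32 bromodomains) run at 1 μM single concentration; primary binding reported as 'Percent Control', lower values meaning stronger interaction.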

[25] = Tmax in rat plasma at 10 mg/kg, po; assay type: ADME, organism-based
In short: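 Oral dosing in 1% DMSO/0.5% HPMC vehicle (dog 3 mg/kg; rat 10 mg/kg); plasma drug levels measured.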

[26] = Half life in rat plasma at 50 mg/kg, po; assay type: ADME, organism-based
[27] = Clearance in dog liver microsomes; assay type: ADME, Canis lupus familiaris, Microsome; conditions: read-out: CLH
[28] = molecular target: Bromodomain and PHD finger-containing protein 3 (Homo sapiens) (UniProt Q9ULD4); assay: Binding affinity to human partial length BRPF3 (E588 to G701 residues) expressed in Escherichia coli BL21 cells assessed as residual binding level at 1 uM measured after 1 hr by quantitative PCR based BROMOscan assay relative to control; in short: as §1

Chain of Transcription initiation factor TFIID subunit 1 (Homo sapiens) (P21675 whole entry, the tested form may be a part): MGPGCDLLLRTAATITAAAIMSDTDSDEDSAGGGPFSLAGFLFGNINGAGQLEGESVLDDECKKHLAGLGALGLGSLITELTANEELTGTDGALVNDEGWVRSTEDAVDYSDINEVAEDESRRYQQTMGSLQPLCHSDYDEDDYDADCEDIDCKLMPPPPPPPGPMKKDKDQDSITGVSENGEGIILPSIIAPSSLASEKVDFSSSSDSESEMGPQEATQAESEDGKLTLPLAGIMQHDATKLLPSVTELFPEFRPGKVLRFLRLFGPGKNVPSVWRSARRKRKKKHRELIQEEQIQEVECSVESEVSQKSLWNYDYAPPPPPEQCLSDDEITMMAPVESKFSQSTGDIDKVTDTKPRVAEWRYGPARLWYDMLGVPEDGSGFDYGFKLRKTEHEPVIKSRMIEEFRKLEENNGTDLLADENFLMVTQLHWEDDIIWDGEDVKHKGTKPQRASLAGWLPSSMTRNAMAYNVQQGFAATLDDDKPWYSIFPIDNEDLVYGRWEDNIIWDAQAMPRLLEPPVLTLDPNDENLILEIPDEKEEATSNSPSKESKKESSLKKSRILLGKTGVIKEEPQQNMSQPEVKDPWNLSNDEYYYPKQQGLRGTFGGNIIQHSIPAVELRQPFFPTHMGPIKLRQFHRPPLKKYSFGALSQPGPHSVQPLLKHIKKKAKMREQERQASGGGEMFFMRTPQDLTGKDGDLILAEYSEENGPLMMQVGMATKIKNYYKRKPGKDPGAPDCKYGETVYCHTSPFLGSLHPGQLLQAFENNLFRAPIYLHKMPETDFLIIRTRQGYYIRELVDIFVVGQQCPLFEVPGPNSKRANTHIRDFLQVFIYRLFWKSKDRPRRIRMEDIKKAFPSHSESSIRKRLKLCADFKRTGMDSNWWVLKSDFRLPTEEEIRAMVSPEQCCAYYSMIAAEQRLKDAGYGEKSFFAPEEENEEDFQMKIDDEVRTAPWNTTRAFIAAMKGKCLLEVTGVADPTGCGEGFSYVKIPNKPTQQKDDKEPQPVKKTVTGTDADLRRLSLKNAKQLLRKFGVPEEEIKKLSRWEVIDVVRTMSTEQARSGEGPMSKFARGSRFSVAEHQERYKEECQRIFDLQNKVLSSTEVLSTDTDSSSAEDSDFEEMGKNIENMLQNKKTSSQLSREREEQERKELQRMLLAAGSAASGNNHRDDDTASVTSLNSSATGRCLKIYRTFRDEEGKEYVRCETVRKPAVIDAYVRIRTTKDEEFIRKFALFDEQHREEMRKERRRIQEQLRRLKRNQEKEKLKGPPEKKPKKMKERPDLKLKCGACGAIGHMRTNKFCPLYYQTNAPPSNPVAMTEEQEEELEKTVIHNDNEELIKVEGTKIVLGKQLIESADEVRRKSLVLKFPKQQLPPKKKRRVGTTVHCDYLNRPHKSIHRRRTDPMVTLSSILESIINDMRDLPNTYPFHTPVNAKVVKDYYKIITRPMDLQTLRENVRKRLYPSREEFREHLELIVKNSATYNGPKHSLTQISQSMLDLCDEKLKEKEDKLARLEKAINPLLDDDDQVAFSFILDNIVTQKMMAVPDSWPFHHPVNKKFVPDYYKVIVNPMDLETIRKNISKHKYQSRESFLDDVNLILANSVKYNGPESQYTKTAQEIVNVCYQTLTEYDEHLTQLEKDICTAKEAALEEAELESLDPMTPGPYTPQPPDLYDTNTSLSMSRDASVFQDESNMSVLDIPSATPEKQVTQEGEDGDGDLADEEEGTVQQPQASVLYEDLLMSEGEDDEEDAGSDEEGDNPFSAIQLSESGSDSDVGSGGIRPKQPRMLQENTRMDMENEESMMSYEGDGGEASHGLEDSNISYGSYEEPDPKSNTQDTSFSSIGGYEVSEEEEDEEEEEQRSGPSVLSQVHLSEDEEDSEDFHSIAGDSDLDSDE
Chain of Bromodomain-containing protein 7 (Homo sapiens) (Q9NPI1 whole entry, the tested form may be a part): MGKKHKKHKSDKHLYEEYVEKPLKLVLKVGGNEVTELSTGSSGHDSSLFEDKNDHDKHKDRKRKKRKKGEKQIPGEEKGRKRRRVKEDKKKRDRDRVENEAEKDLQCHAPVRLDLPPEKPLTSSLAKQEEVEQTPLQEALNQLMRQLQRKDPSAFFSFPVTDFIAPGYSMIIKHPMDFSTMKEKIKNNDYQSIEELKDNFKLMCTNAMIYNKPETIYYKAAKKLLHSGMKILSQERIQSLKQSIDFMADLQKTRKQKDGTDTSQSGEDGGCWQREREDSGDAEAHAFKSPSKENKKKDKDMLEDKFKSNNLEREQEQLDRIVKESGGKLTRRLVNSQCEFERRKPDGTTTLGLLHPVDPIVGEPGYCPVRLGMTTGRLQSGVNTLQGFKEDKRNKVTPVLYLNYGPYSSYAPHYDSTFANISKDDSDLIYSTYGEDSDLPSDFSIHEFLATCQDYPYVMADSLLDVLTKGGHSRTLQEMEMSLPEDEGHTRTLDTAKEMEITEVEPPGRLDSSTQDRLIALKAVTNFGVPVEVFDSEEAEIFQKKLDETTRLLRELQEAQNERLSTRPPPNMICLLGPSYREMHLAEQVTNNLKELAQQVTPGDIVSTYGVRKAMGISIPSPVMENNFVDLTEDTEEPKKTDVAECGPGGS
Chain of Voltage-gated inwardly rectifying potassium channel KCNH2 (Q12809 whole entry, the tested form may be a part): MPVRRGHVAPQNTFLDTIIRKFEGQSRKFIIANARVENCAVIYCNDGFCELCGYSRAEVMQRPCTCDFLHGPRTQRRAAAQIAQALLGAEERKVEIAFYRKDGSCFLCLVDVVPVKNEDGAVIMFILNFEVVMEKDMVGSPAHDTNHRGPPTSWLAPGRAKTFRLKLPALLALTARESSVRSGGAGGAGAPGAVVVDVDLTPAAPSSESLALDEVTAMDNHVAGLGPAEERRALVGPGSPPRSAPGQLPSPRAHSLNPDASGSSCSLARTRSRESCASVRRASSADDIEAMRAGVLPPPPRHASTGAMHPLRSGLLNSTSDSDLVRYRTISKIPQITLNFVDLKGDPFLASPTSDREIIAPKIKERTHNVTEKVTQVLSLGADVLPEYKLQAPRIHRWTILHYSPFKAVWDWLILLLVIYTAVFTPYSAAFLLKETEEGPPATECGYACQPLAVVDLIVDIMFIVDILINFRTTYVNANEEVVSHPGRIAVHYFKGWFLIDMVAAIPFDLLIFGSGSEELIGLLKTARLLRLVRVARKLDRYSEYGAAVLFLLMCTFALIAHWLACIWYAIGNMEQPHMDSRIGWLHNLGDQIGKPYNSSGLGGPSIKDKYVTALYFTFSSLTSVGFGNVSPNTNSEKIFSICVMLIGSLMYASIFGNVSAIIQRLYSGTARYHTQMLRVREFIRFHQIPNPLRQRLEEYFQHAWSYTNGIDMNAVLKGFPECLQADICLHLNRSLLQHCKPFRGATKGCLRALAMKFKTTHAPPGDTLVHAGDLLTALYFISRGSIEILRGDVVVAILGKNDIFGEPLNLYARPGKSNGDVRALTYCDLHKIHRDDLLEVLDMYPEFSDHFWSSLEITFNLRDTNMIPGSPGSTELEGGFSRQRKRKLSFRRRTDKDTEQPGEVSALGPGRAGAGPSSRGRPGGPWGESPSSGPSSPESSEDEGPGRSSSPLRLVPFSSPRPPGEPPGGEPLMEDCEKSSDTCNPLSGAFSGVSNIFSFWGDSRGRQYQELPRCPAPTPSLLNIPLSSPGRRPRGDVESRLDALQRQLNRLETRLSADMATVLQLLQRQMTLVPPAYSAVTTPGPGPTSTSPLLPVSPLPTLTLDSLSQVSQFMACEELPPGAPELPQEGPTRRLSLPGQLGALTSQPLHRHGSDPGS
Chain of Bromodomain-containing protein 3 (Homo sapiens) (Q15059 2-726 limits assumed): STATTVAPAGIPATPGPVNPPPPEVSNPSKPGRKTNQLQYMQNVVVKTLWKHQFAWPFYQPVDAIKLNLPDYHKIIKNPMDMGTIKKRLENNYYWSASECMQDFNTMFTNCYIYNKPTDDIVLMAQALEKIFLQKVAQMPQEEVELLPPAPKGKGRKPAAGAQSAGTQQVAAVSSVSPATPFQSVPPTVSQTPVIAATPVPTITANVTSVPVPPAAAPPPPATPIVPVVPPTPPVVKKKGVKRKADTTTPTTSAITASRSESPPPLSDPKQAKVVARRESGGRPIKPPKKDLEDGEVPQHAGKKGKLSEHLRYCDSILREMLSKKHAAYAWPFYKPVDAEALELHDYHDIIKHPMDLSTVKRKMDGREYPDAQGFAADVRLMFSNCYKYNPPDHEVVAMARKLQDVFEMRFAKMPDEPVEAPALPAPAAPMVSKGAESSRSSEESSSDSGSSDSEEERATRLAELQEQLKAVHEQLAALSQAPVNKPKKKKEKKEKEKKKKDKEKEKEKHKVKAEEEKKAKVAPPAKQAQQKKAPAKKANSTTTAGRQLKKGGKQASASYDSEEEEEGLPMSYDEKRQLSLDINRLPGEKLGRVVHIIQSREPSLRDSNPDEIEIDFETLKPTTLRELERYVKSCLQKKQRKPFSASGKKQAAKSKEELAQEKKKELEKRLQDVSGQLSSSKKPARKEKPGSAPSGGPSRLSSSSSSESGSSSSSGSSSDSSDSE

Compound: Cc1ccc(-n2nc(C(=O)N3C[C@@H](C)N[C@@H](C)C3)nc2-c2ccc3c(c2)N(C2CCCC2)[C@H](C)C(=O)N3C)cc1
- Activity [1]: Dose-dependent effect
- half-life [2]: 108 min
- Activity [3]: < 5%
- Activity [4]: < 5%
- Activity [5]: 20 to 50%
- inhibition (INH) [6]: Not Active
- Activity [7]: 50 to 70%
- Tmax [8]: 24 min
- Activity [9]: 70 to 100%
- Activity [10]: 70 to 100%
- Activity [11]: Active
- Activity [12]: Dose-dependent effect
- Activity [13]: Active
- Tmax [14]: 1.5 h
- Activity [15]: 70 to 100%
- Activity [16]: 70 to 100%
- t1/2 [17]: 193 min
- AUC(0-t) [18]: 2010 ng·h/mL
- Activity [19]: Active
- Activity [20]: Dose-dependent effect
- Activity [21]: Dose-dependent effect
- AUC(0-t) [22]: 2320 ng·h/mL
- Activity [23]: Active
- Activity [24]: 5 to 20%
- Tmax [25]: 2.3 h
- half-life [26]: 378 min
- microsomal CLint [27]: 77 µL/min/mg
- Activity [28]: 70 to 100%
